Here are results for 167 variants from the RNAGym collection of RNA variant scans (doi:10.1126/science.aae0568).

To fix the notation:
B1: tRNA (parent)
chain: GUUCCGUUGGCGUAAUGGUAACGCGUCUCCCUCCUAAGGAGAAGACUGCGGGUUCGAGUCCCGUACGGAACG

Fewer inactive variants are shown than the library holds. Bounds are passed on as bounds.

Variants of B1 are the subject of this series. The experiment in a line: yeast fitness relative to wild type (ratio to wild type); higher = fitter; tRNA-Arg(CCU), competitive growth, 37 C, YPD. In short, it runs like this: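 Variants of the tRNA-Arg(CCU) gene were chemically synthesised with a 3% per-site mutation rate across 69 sites and placed at the native genomic locus in Saccharomyces cerevisiae. Six parallel replicates of the pooled strains were competed in YPD at 37°C for 24 hours, and gene amplicons from the start and end populations were read by 100-nucleotide paired-end sequencing. Darwinian fitness relative to wild type was derived from changes in genotype frequencies. Genotypes required ≥ 100 starting reads, and estimates < 0.5 were set to 0.5.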
Consider A42G U47A C55U A57C, for which the yeast fitness came out at 0.631.
Consider A42U C46U C62U, for which the yeast fitness is 0.89.
For the variant A43G C55A A69U, the yeast fitness was 0.633.
Regarding A43C U47C, the yeast fitness was found to be 1.07.
With A43C G68A, the yeast fitness is 0.922.
On to A42U G50A G63C G67A, for which the yeast fitness was at most 0.5.
As for A43G G51A G58A, the yeast fitness is 0.58.
Regarding A43C C66A, the yeast fitness was 0.699.
Consider A43C C66G, for which the yeast fitness worked out at 0.603.
For A43U C49A C66U A70U, the yeast fitness turned out to be 0.529.
On to A42U A57C C61U A65U, for which the yeast fitness is 0.58.
For A42G G50C, the yeast fitness was 0.634.
Under A43G A45C C49G stands 0.532; under A42U C62A A65U, 0.604.
In the case of A42U U47C, the yeast fitness was determined as 0.939.
For the variant A42U U47A, the yeast fitness stood at 0.789.
Turning to A43U G56A G63A, the yeast fitness turned out to be 0.773.
For the variant A42U G50A C60G U64C, the yeast fitness is at most 0.5.
Take A43G G58A: the yeast fitness was determined as 0.969.
In the case of A43U A57G, the yeast fitness amounted to 1.01.
Turning to A43U A57U, the yeast fitness stood at 0.761.
Under A42G C46U G52C C61A stands at most 0.5; under A43U C61G C62U G68A A69C, at most 0.5.
As for A43C A65C, the yeast fitness stood at 1.03.
With A43U G48C C60G G63A, the yeast fitness is at most 0.5.
For A43G G52C U53C G63C, the yeast fitness turned out to be 0.604.
For the variant A43C A69U A70C, the yeast fitness was 1.03.
Consider A42U U54A G58A, for which the yeast fitness was at most 0.5.
Turning to A42G C55A, the yeast fitness was 0.607.
Consider A42U A45U C46U C66A, for which the yeast fitness was at most 0.5.
For the variant A43C A57C, the yeast fitness was determined as 0.681.
For A43C A57G the value was 0.744.
With A43C G52C, the yeast fitness was found to be 0.74.
Regarding A42G G67A G68A, the yeast fitness is at most 0.5.
Under A42U U47A U53A stands 0.727; under A43U G67A A69U, 0.548; under A42G U47A U53C, at most 0.5.
For A43G G44A C46A the value was 0.976; for A43U G48A G56C A57U, 0.693.
For the variant A43U G48C, the yeast fitness stood at 0.922.
Under A42G G44A stands 0.962; under A43G A45U A69U, 0.771; under A42G A65U, 0.689.
For the variant A42G A65C, the yeast fitness came out at 0.755.
For A42U A43G C61A the value was 0.723.
As for A43C G58C, the yeast fitness worked out at 1.03.
For A42U G44C A45U C49G the value was at most 0.5.
As for A42U U64C, the yeast fitness is 1.05.
On to A43C A57U G63A, for which the yeast fitness was 0.556.
For A43C A70U the value was 1.06; for A43U C60G U64A, 0.679; for A42U A57C A69C, at most 0.5.
Consider A43G A45U G67U, for which the yeast fitness was determined as 0.682.
A42U C46G: the yeast fitness turned out to be 1.12.
Turning to A42G G52C, the yeast fitness came to 0.574.
Take A42G G52A: the yeast fitness stood at 0.648.
As to A42G G52C A65U, the yeast fitness is at most 0.5.
Under A42U G67A stands 0.758; under A42U G67U, 0.813; under A42G G56C, 0.595.
For the variant A43U C49G, the yeast fitness was 0.727.
A42U A57U C62U: the yeast fitness was 0.529.
For A42G G67C A70C the value was at most 0.5; for A42G C60A C62A, at most 0.5.
For the variant A43C C49U C62G, the yeast fitness worked out at 0.561.
For the variant A43C U54A A57G, the yeast fitness was at most 0.5.
Take A42U G44C U53C: the yeast fitness is at most 0.5.
A43U U59A C61A: the yeast fitness came out at 0.629.
As to A43U C55A G68C A69U, the yeast fitness was at most 0.5.
For A42U U53A, the yeast fitness was 0.565.
Under A42G G52C C66U G68A stands at most 0.5; under A42U U47C G51A A70C, 0.502; under A43U C62U G63A, 0.823.
Regarding A42U C61G, the yeast fitness came out at 0.686.
As to A42U C61A, the yeast fitness was found to be 0.683.
For A43U G63C the value was 0.589; for A43U U59G, 0.81; for A42U C60U, 0.769.
Under A42U C60G stands 0.579.
In the case of A43U G50C C60A, the yeast fitness was at most 0.5.
A43U A69C: the yeast fitness was determined as 0.986.
Turning to A43U A69G, the yeast fitness is 0.886.
Turning to A43U C46A G48C, the yeast fitness worked out at 0.631.
Under A42G U47A C66U stands 0.567; under A42U G56A, 1.02; under A43U U47C, 0.899.
As to A42U U59A U64G, the yeast fitness was at most 0.5.
Under A42U C62G G63C A65U stands at most 0.5; under A43U, 0.988; under A43G, 0.991.
Turning to A43C, the yeast fitness worked out at 0.997.
Turning to A42G C46A G68A A70U, the yeast fitness amounted to 0.568.
For A43G G50A G51A the value was at most 0.5.
For A43G G44A C46A G67A the value was 0.59; for A43G C55U C61A, at most 0.5.
For G44A A45C C49G A69C the value was 0.698; for A42U A43G G52C C60A, at most 0.5.
As for A43U G50C, the yeast fitness came out at 0.812.
Consider A43U G50A, for which the yeast fitness turned out to be 0.796.
Take A42G C49U C66A: the yeast fitness is at most 0.5.
Consider A43U C62U A70C, for which the yeast fitness turned out to be 0.637.
On to A43G U53C C55U C62U, for which the yeast fitness was at most 0.5.
For the variant A42G C66U, the yeast fitness was found to be 0.814.
Under A42G C66G stands 0.808.
For A43U C66U the value was 0.829; for G44A A45C C49G, 0.983; for A42G G50C G58A A69C, at most 0.5.
For A43C G50C A70U, the yeast fitness is 0.574.
Regarding A43G C62A, the yeast fitness stood at 0.72.
As to A43G C62G, the yeast fitness stood at 0.752.
As for A43G C62U, the yeast fitness was 0.877.
Take A43U G56A: the yeast fitness was 0.96.
Under A43C G50C stands 0.593.
In the case of A43C G50A, the yeast fitness came out at 0.803.
Under A43U U53A A69C stands 0.614; under A42G G48C, 0.741.
In the case of A43G C46U C60G G68U, the yeast fitness amounted to 0.567.
As to A42U A45U C49G, the yeast fitness worked out at 0.526.
Take A43U C62A: the yeast fitness came out at 0.702.
Turning to A43G A45U G48A, the yeast fitness is 0.658.
Turning to A43G C66U G68A, the yeast fitness was determined as 0.585.
As to A43C C49U C55G C61U, the yeast fitness was determined as 0.556.
As for A43U C46A G63A, the yeast fitness was 0.689.
Turning to A42U G44A G51A, the yeast fitness turned out to be 0.669.
Regarding A43C G48A, the yeast fitness was found to be 1.06.
As to A43G A57C C60G, the yeast fitness was at most 0.5.
For A43U G50A G68A the value was at most 0.5; for A42G G51U A57U G67A, at most 0.5; for A43G A45U C46U A70U, at most 0.5.
In the case of A42U C49A G56C A65G, the yeast fitness is at most 0.5.
Regarding A43C C46A G48C, the yeast fitness was found to be 0.851.
In the case of A42U A57U C61G, the yeast fitness was at most 0.5.
Take A43U A65U: the yeast fitness worked out at 0.883.
On to A43U A65C, for which the yeast fitness turned out to be 0.952.
Under A42U A45C A70C stands 0.721.
As to A42G C49G U54C, the yeast fitness was found to be 0.536.
A43U C46U A69U: the yeast fitness turned out to be 0.807.
With A42U A43C U64C G68C, the yeast fitness is at most 0.5.
Under A43U U54A A57C stands 0.533.
In the case of A42G G44C A45G, the yeast fitness is 0.723.
Turning to A43U A65C A69C, the yeast fitness is at most 0.5.
Under A43C U53A U54C stands 0.583; under A42U A65C G67U, at most 0.5; under A42U G58U G68C, at most 0.5.
For A42U C62A, the yeast fitness was 0.636.
Under A43U G58U stands 0.694; under A43G G63C G68A, at most 0.5.
Under A43G G48A stands 0.933; under A42U A69U, 1.02; under A43U U47G U53G, 0.519.
As to A42U G56A C62A, the yeast fitness is 0.586.
For A42U G48A C61G C66G, the yeast fitness was at most 0.5.
For A42G C66G G67C, the yeast fitness is at most 0.5.
Under A42U G50A stands 0.743; under A43G U64C, 0.923.
A43G U64A: the yeast fitness was 0.77.
Turning to A42U C61A C62A G63A, the yeast fitness was 0.748.
With A42U G48A U54C, the yeast fitness amounted to 0.696.
Under A43U U54A A70G stands at most 0.5.
On to A42G G56A G63C, for which the yeast fitness amounted to 0.51.
For A43U A45C the value was 0.837.
Turning to A43U C46A A65C A70U, the yeast fitness was at most 0.5.
For the variant A43G A57C G58A A65U, the yeast fitness was at most 0.5.
Turning to A43G G52A A69U A70C, the yeast fitness is at most 0.5.
A42G A57C C61G: the yeast fitness is 0.708.
Turning to A43G G50A, the yeast fitness was 0.864.
For A43C C60G G67A, the yeast fitness was at most 0.5.
